High-throughput results as filed in PubChem BioAssay.
Shown are actives, neighbours in structure and some others; about 3.1% of the full set was active somewhere.
KCNK9 inh = inhibitors of human KCNK9 two-pore domain potassium channel. Q9NPC2. HEK293 KCNK9, FluxOR thallium flux fluorescence; hits give low values. B-score at 10 µM. 310,000 compounds, 1.2% hits;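 active means ratio B-score over 3 SD below the library mean, with starting fluorescence within 5 SD of its mean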;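 further: negative B-score means less thallium flux so channel inhibition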
hERG protect = compounds protecting human hERG from proarrhythmic drug block. Q12809. CHO-hERG, FluxOR thallium flux, dofetilide IC70 present. activation (rescue from dofetilide block), less the hit threshold, % at 10 µM. 310,000 compounds, 0.51% hits. AID 1511;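 active means activation above the mean of controls blocked by dofetilide plus 5 SD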;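 further: thallium influx through hERG after potassium depolarization seen as dye fluorescence rise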
KCNK3 block = human KCNK3 channel inhibition, primary screen; O14649; CHO-KCNK3 thallium flux, FluxOR fluorescence; hits give low values; B-score at 10 µM; 340,000 compounds, 0.84% hits;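 active means B-score under library mean minus 4 SD, starting fluorescence ratio at most library mean plus 5 SD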;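 further: more negative B-score means stronger inhibition of thallium flux through KCNK3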
Target sequence (O14649 whole entry, looked up): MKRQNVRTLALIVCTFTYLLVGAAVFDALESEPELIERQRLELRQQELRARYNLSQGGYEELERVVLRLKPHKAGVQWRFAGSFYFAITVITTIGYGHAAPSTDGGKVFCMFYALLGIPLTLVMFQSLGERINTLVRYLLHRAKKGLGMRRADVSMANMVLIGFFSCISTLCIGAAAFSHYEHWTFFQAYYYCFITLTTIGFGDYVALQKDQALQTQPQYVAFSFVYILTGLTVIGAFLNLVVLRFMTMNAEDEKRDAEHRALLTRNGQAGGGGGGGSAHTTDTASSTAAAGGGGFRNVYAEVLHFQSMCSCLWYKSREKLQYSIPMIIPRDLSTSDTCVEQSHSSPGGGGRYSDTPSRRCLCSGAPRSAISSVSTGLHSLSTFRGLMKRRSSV
KCNQ1 inh = inhibitors of human KCNQ1 potassium channel. CHO-K1 KCNQ1, FluxOR thallium flux fluorescence; hits give high values. B-score at 10 µM. 310,000 compounds, 1.3% hits. AID 2642;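 active means compounds whose thallium flux B-score, printed positive for inhibition, exceeds three library SD while starting fluorescence stays within three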;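 further: channel opened by potassium depolarization with thallium stimulus after 20 min compound exposure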
KCNQ1 act = human KCNQ1 channel potentiation or activation. CHO-K1 KCNQ1, thallium flux FluxOR fluorescence; hits give high values. B-score at 10 µM. AID 2648. 310,000 compounds, 0.35% hits;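 active means fluorescence ratio B-score, a plate-corrected score, at least three library SD, with initial intensity B-score within 5 SD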
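Assay system: CHO-K1 cells stably expressing KCNQ1. Medium: assay buffer for compound exposure, DMSO matched across wells. Timing: 37 °C overnight plating, 90-min dark dye load, 20-min compound pretreatment. Signal: kinetic FluxOR fluorescence, 10 s baseline plus 110 s post-stimulus.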
KCNK3 confirm = confirmation of human KCNK3 two-pore domain potassium channel inhibitors; ratio percent of control, % at 10 µM; CHO-KCNK3 thallium flux, FluxOR fluorescence; 0% buffer, 100% carvedilol maximal block; 2,400 compounds, 99% hits; shares compounds with KCNK3 block;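 active means ratio percent of control, averaged over triplicates, above buffer control mean plus 5 SD, cut at about 64% in these data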;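 further: ratio is the fluorescence rise from min to max over baseline after thallium stimulus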
KCNK3 uninduced = counter-screen for KCNK3 inhibitors: effect in non-induced cells; shares compounds with KCNK3 block; non-induced KCNK3 parental cells, FluxOR thallium flux; hits give low values; 2,400 compounds, 40% hits; thallium flux ratio (lower = more inhibition) at 10 µM;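 active means thallium flux ratio, averaged over three wells, more than 5 SD below the buffer control mean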;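 further: host cells are CHO cells without KCNK3 induction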
Large screens that a line does not name were inactive (follow-up assays come after a bar, where shown).

CN(C)c1oc(-c2ccccc2Cl)nc1S(=O)(=O)c1ccccc1	KCNK3 block -9.3 | KCNK3 confirm 108 | KCNK3 uninduced inactive
COc1cccc(OCCn2cc(C(C)=O)c3ccccc32)c1	KCNK3 block -9.2 | KCNK3 confirm 124 | KCNK3 uninduced inactive
Cc1noc(C)c1C(=O)N1CCCC(C(=O)c2ccc(Cl)cc2)C1 (centres undefined)	none
Cc1nn(-c2ccccc2)c2c1C(c1cccs1)C(C#N)=C(N)O2 (centres undefined)	none
Cc1ccc(C)c(C(=O)COC(=O)c2c(-c3ccccc3)noc2C)c1	KCNK3 block -14 (no result: KCNK9 inh, hERG protect, KCNQ1 inh, KCNQ1 act) | KCNK3 confirm 136 | KCNK3 uninduced inactive
COc1ccc(Br)cc1/C=N/NC(=O)c1ccc(OC)c(OC)c1	none
Cc1cccc(C(=O)NNC(=O)c2ccccc2)c1	none
CC1Sc2ccc(S(=O)(=O)N(C)Cc3ccccc3)cc2NC1=O (centres undefined)	KCNK3 block -10 | KCNK3 confirm 93 | KCNK3 uninduced inactive
Cc1sc2ncnc(N3CCC(C(=O)Nc4ccc(OC(F)F)c(Cl)c4)CC3)c2c1C	KCNK3 block -13 (no result: KCNK9 inh, hERG protect, KCNQ1 inh, KCNQ1 act) | KCNK3 confirm 142 | KCNK3 uninduced 0.14
COc1ccc(C=CC(=O)c2ccc(OC)c(OC)c2O)cc1OC	none (no result: KCNK9 inh, hERG protect, KCNQ1 inh, KCNQ1 act)
O=C(CSCc1ccccc1)N1CCN(c2ccc(F)cc2)CC1	none
CCN(C(=O)COC(=O)CCc1ccccc1)c1ccccc1	KCNK3 block -9.5 | KCNK3 confirm 81 | KCNK3 uninduced inactive
Cc1ccc(S(=O)(=O)NCC2CCC(C(=O)N3CCN(C)CC3)CC2)cc1 (centres undefined)	none
O=c1oc2cc(O)ccc2cc1S(=O)(=O)c1ccccc1	none
COCCN(C(=O)COC(=O)/C=C/c1cccc(OC)c1)c1c(N)n(CC(C)C)c(=O)[nH]c1=O	none (no result: KCNK9 inh, hERG protect, KCNQ1 inh, KCNQ1 act)
Cc1cc(C)cc(N2C(=O)CC(c3ccccc3)CC2=O)c1	none (no result: KCNK9 inh, hERG protect, KCNQ1 inh, KCNQ1 act)
CCCCOc1ccccc1NC(=O)c1ccco1	none
CCCS(=O)(=O)c1c(S(=O)(=O)CCC)c2ccc(C(N)=O)cn2c1C(=O)c1ccc(F)cc1	KCNK9 inh -7.4, KCNK3 block -12 | KCNK3 confirm 91 | KCNK3 uninduced inactive
CCCN=C1CC(C)(C)CC(=O)/C1=C(/O)CCC	KCNK3 block -9 | KCNK3 confirm 99 | KCNK3 uninduced inactive
CNC(=S)NNc1nc(C)cc(C)n1	none
O=C(Nc1ccc2c(c1)OCO2)c1cnn2c(C(F)(F)F)cc(-c3ccco3)nc12	none (no result: KCNK9 inh, hERG protect, KCNQ1 inh, KCNQ1 act)
CN(C(=O)c1cccc(NC(=O)Cc2cccc(NC(=O)C3CCCN(C(=O)c4ccccc4)C3)c2)c1)C1CC1 (centres undefined)	none (no result: KCNK9 inh, hERG protect, KCNQ1 inh, KCNQ1 act)
Cc1ccc(C(=O)Nc2cccc(-c3nc4ncccc4o3)c2)cc1	KCNK3 block -10 | KCNK3 confirm 90 | KCNK3 uninduced inactive
COc1ccc(-c2[nH]c(-c3ccc(C(=O)O)cc3)nc2-c2ccccc2)cc1	none
CCOC(=O)c1sc(NC(=O)CSc2nc(-c3ccco3)cc(C(F)(F)F)n2)c(C#N)c1C	none
O=C(c1ccccc1)c1ccc2nc(N3CCN(C(=O)c4ccco4)CC3)c3nncn3c2c1	none
O=C(Nc1cccc(NC(=O)c2ccc(Cl)cc2Cl)c1)c1cccnc1	none
N#C/C(=N\Nc1cccc(C(F)(F)F)c1)C(=O)c1csc(-c2cccnc2)n1	KCNK3 block -9.43, KCNQ1 inh 7 | KCNK3 confirm 100.7 | KCNK3 uninduced 0.13
O=C(Nc1cccc(NC(=O)c2cccnc2)c1)c1ccccc1	KCNK3 block -9.1 | KCNK3 confirm 96 | KCNK3 uninduced inactive
OC1(c2cccc(C(F)(F)F)c2)CCN(c2ncnc3c2[nH]c2ccc(F)cc23)CC1	KCNK3 block -11.9 (no result: KCNK9 inh, hERG protect, KCNQ1 inh, KCNQ1 act) | KCNK3 confirm 131.7 | KCNK3 uninduced inactive
COc1ccc(CCNC(=O)CSc2cn(Cc3cccc(C)c3)c3ccccc23)cc1OC	KCNK3 block -9.2 | KCNK3 confirm 105 | KCNK3 uninduced inactive
O=C(Nc1ccccc1N1CCOCC1)c1cccc(Oc2ccccc2)c1	KCNK3 block -9.6 | KCNK3 confirm 96 | KCNK3 uninduced inactive
